Columns and labels:
Interstitial collagenase = molecular target: T1, Interstitial collagenase (Homo sapiens, UniProt P03956); assay: In vitro inhibitory activity against matrix metalloprotease -1 (collagenase-1)
T1 sequence (P03956 whole entry): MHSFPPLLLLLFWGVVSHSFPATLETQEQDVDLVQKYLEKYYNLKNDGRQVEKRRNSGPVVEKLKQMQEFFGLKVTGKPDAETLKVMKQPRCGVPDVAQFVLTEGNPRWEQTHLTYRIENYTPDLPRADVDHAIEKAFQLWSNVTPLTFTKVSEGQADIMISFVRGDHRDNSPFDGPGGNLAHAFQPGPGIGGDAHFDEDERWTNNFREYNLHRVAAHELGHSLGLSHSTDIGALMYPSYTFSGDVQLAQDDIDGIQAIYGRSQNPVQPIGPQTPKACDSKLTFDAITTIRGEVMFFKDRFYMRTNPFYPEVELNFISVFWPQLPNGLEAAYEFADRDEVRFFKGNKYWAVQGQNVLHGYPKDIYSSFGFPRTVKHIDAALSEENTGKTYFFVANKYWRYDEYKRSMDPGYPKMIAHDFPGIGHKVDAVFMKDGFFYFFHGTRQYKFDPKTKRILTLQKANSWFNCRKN

Collagenase 3 = Collagenase 3 (Homo sapiens, UniProt P45452); assay: In vitro inhibitory activity against human recombinant matrix metalloprotease-13 (collagenase-3)
Stromelysin-1 = Stromelysin-1 (Homo sapiens, UniProt P08254); assay: In vitro inhibitory activity against matrix metalloprotease -3 (stromelysin)
Chain of Stromelysin-1 (P08254 whole entry): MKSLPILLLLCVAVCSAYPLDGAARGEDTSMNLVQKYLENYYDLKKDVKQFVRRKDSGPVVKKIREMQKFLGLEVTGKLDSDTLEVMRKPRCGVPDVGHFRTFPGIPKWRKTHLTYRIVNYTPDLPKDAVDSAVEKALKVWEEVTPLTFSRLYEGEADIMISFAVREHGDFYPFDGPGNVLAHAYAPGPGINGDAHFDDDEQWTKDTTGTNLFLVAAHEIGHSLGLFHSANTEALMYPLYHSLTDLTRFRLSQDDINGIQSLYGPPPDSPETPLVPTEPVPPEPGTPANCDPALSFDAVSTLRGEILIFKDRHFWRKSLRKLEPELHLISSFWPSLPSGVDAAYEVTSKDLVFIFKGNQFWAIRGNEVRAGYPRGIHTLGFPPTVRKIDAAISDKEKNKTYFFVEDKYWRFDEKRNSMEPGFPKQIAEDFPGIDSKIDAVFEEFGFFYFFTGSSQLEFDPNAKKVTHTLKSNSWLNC

Matrilysin = molecular target: T2, Matrilysin (Homo sapiens, UniProt P09237); assay: In vitro inhibitory activity against matrix metalloprotease-7 (matrilysin, MMP-7)
T2 sequence (P09237 whole entry): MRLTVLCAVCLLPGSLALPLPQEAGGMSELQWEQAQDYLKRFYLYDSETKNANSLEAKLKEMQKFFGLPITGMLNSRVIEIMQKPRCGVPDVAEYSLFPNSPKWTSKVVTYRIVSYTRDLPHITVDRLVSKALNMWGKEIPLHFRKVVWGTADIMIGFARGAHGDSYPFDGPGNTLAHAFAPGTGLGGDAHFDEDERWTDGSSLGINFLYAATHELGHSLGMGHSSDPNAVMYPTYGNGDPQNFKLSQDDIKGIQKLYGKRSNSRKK
Method in brief: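 Human recombinant truncated enzymes, final MMP-1 8 nM, MMP-3 16 nM, MMP-7 2 nM. Quenched-fluorescence assay with Mca-Pro-Leu-Gly-Leu-Dpa-Ala-Arg-NH₂ (4 µM) in 50 mM Tris pH 7.5, 0.2 M NaCl, 5 mM CaCl₂, 0.02% Brij-35 at 25 °C. Fluorescence (ex 328/em 393 nm) read kinetically for 30 min.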

[1] = molecular target: 72 kDa type IV collagenase (Homo sapiens, UniProt P08253); assay: In vitro inhibitory activity against matrix metalloprotease -2 (gelatinase-A)
Chain of 72 kDa type IV collagenase (P08253 whole entry): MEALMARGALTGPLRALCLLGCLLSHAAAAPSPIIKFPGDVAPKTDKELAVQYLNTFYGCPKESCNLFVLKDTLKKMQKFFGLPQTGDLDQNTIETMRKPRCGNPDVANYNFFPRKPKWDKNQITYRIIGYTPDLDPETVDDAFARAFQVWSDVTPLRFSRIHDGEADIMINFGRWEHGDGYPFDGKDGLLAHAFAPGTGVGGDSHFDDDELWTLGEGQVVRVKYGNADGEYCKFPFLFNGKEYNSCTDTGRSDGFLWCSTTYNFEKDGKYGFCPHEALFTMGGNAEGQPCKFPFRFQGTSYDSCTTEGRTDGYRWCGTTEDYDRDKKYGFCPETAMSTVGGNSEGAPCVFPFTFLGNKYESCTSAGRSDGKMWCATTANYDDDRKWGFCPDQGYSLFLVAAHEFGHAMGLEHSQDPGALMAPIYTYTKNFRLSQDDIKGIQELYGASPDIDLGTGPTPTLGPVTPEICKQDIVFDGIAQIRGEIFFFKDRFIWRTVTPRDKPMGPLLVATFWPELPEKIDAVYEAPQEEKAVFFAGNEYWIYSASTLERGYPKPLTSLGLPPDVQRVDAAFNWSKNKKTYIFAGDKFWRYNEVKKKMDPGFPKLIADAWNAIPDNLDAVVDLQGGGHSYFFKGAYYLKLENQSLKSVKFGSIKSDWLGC

Row | IC50 (Interstitial collagenase) | IC50 (Collagenase 3) | IC50 (Stromelysin-1) | IC50 (Matrilysin) | IC50 [1] | SMILES
1 | 440 nM | 0.9 nM | 10 nM | 2400 nM | – | CCCCOc1ccc(S(=O)(=O)N2C[C@@H](NC(=O)[C@@H](O)CC(C)C)C[C@@H]2C(=O)NO)cc1
2 | 19 nM | < 0.4 nM | 5 nM | 790 nM | – | O=C(NO)[C@H]1C[C@H](N2CCCC2)CN1S(=O)(=O)c1ccc(Oc2ccccc2)cc1
3 | 260 nM | 2 nM | 42 nM | 2700 nM | 2 nM | COc1ccc(S(=O)(=O)N2C[C@@H](NS(C)(=O)=O)C[C@@H]2C(=O)NO)cc1
4 | 140 nM | – | 7 nM | – | 0.3 nM | COc1ccc(S(=O)(=O)N2C[C@@H](NC(=O)[C@H](C)OCc3ccccc3)C[C@@H]2C(=O)NO)cc1
5 | – | 1 nM | 48 nM | 7400 nM | 6 nM | COc1ccc(S(=O)(=O)N2C[C@@H](N3CCCCC3)C[C@@H]2C(=O)NO)cc1
6 | 310 nM | 1 nM | 8 nM | 8700 nM | < 1 nM | CCCOc1ccc(S(=O)(=O)N2C[C@@H](N3CCCC3)C[C@@H]2C(=O)NO)cc1
7 | 270 nM | 0.8 nM | 8 nM | 1700 nM | – | CCCCOc1ccc(S(=O)(=O)N2C[C@@H](NC(=O)[C@@H](O)C(C)C)C[C@@H]2C(=O)NO)cc1
8 | 1200 nM | 0.7 nM | 14 nM | 4900 nM | – | CCCCOc1ccc(S(=O)(=O)N2C[C@@H](NC(=O)COC)C[C@@H]2C(=O)NO)cc1
9 | 270 nM | 17 nM | 10 nM | – | 2.2 nM | COc1ccc(S(=O)(=O)N2C[C@@H](N(Cc3cccnc3)C(=O)C(C)C)C[C@@H]2C(=O)NO)cc1
10 | 1200 nM | 0.9 nM | 10 nM | 4200 nM | – | CCCCOc1ccc(S(=O)(=O)N2C[C@@H](NC(=O)[C@H](C)O)C[C@@H]2C(=O)NO)cc1
11 | 210 nM | 0.4 nM | 9 nM | 620 nM | – | CCCOc1ccc(S(=O)(=O)N2C[C@@H](N3CCCCC3)C[C@@H]2C(=O)NO)cc1
12 | 700 nM | – | 6 nM | – | – | CCCCOc1ccc(S(=O)(=O)N2C[C@@H](NS(=O)(=O)c3cn(C)cn3)C[C@@H]2C(=O)NO)cc1
13 | 2000 nM | 0.9 nM | 12 nM | 9800 nM | – | CCCCCc1ccc(S(=O)(=O)N2C[C@@H](N3CCCCC3)C[C@@H]2C(=O)NO)cc1
14 | 380 nM | – | 8 nM | – | – | CCCCOc1ccc(S(=O)(=O)N2C[C@@H](N)C[C@@H]2C(=O)NO)cc1
15 | 140 nM | 1 nM | 8 nM | 3500 nM | – | CCCOc1ccc(S(=O)(=O)N2C[C@@H](NC(=O)[C@H](C)O)C[C@@H]2C(=O)NO)cc1
16 | 560 nM | – | 57 nM | 1400 nM | – | COc1ccc(S(=O)(=O)N2C[C@@H](NCCc3ccccc3)C[C@@H]2C(=O)NO)cc1
17 | – | 0.7 nM | 12 nM | 7400 nM | – | CCCCCc1ccc(S(=O)(=O)N2C[C@@H](N3CCOCC3)C[C@@H]2C(=O)NO)cc1
18 | 3100 nM | 27 nM | 300 nM | – | – | CNC(=O)N[C@H]1C[C@H](C(=O)NO)N(S(=O)(=O)c2ccc(OC)cc2)C1
19 | 1300 nM | 0.7 nM | – | 3900 nM | 0.8 nM | CCCCOc1ccc(S(=O)(=O)N2C[C@@H](NS(C)(=O)=O)C[C@@H]2C(=O)NO)cc1
20 | – | 5 nM | 87 nM | 2200 nM | – | CCCN[C@H]1C[C@H](C(=O)NO)N(S(=O)(=O)c2ccc(OC)cc2)C1
21 | 42 nM | 0.4 nM | 13 nM | 1400 nM | – | COc1ccc(S(=O)(=O)N2C[C@@H](N3CCCS3(=O)=O)C[C@@H]2C(=O)NO)cc1
22 | 220 nM | – | 14 nM | – | 6 nM | COc1ccc(S(=O)(=O)N2C[C@@H](N3CCOCC3)C[C@@H]2C(=O)NO)cc1
23 | 19 nM | 0.5 nM | 6 nM | 520 nM | – | COc1ccc(S(=O)(=O)N2C[C@@H](N(C)S(C)(=O)=O)C[C@@H]2C(=O)NO)cc1
24 | 500 nM | 3 nM | 30 nM | > 10000 nM | – | CCCOc1ccc(S(=O)(=O)N2C[C@@H](NC(=O)COC)C[C@@H]2C(=O)NO)cc1
25 | 300 nM | 1 nM | 23 nM | 7100 nM | – | COc1ccc(S(=O)(=O)N2C[C@@H](N3CCS(=O)(=O)CC3)C[C@@H]2C(=O)NO)cc1
26 | > 1000 nM | – | 400 nM | – | – | COc1ccc(S(=O)(=O)N2C[C@@H](NC(=O)c3ccc(-c4ccccc4)cc3)C[C@@H]2C(=O)NO)cc1
27 | 100 nM | < 0.4 nM | 8 nM | 840 nM | – | CCCOc1ccc(S(=O)(=O)N2C[C@@H](N3CCCS3(=O)=O)C[C@@H]2C(=O)NO)cc1

Row | SMILES | IC50 (Interstitial collagenase) | IC50 (Collagenase 3) | IC50 (Stromelysin-1) | IC50 (Matrilysin) | IC50 [1]
28 | CC(C)COc1ccc(S(=O)(=O)N2C[C@@H](N3C(=O)CN(C)C3=O)C[C@@H]2C(=O)NO)cc1 | 300 nM | 2.8 nM | 3 nM | 2300 nM | –
29 | CCCCOc1ccc(S(=O)(=O)N2C[C@@H](N3CCCS3(=O)=O)C[C@@H]2C(=O)NO)cc1 | 230 nM | < 0.4 nM | 13 nM | 680 nM | –
30 | CN1CC(=O)N([C@H]2C[C@H](C(=O)NO)N(S(=O)(=O)c3ccc(Oc4ccccc4)cc3)C2)C1=O | 21 nM | < 0.4 nM | 6 nM | 310 nM | –
31 | C=CCN1CC(=O)N([C@H]2C[C@H](C(=O)NO)N(S(=O)(=O)c3ccc(OCCOC)cc3)C2)C1=O | 2900 nM | 2 nM | 46 nM | 11000 nM | 2 nM
32 | CCCCOc1ccc(S(=O)(=O)N2C[C@@H](N3C(=O)CN(CCC)C3=O)C[C@@H]2C(=O)NO)cc1 | 570 nM | 0.3 nM | 10 nM | 1200 nM | 0.4 nM
33 | O=C(NO)[C@H]1C[C@H](N2CCCC2)CN1S(=O)(=O)c1ccc(Oc2ccc(F)cc2)cc1 | 20 nM | < 0.4 nM | 4 nM | 850 nM | –
34 | CCOc1ccc(S(=O)(=O)N2C[C@@H](N3C(=O)CN(C)C3=O)C[C@@H]2C(=O)NO)cc1 | 580 nM | 4 nM | 33 nM | 7500 nM | –
35 | COc1ccc(S(=O)(=O)N2C[C@@H](NC(=O)[C@H](Cc3ccccc3)OCc3ccccc3)C[C@@H]2C(=O)NO)cc1 | 240 nM | 2 nM | 10 nM | – | 0.2 nM
36 | CCCN1CC(=O)N([C@H]2C[C@H](C(=O)NO)N(S(=O)(=O)c3ccc(OCCOC)cc3)C2)C1=O | 2500 nM | 2 nM | 30 nM | 11000 nM | 2 nM
37 | O=C(NO)[C@H]1C[C@H](N2CCCCC2)CN1S(=O)(=O)c1ccc(Oc2ccccc2)cc1 | 17 nM | < 0.4 nM | 8 nM | 610 nM | –
38 | CCCCOc1ccc(S(=O)(=O)N2C[C@@H](N3C(=O)NC(SC)C3=O)C[C@@H]2C(=O)NO)cc1 (stereo partly specified) | 750 nM | < 0.5 nM | 42 nM | 850 nM | 49 nM
39 | C=CCN1CC(=O)N([C@H]2C[C@H](C(=O)NO)N(S(=O)(=O)c3ccc(OCCC)cc3)C2)C1=O | 350 nM | 0.4 nM | 11 nM | 2600 nM | 0.8 nM
40 | CCCOc1ccc(S(=O)(=O)N2C[C@@H](N3C(=O)CN(C)C3=O)C[C@@H]2C(=O)NO)cc1 | 260 nM | 0.3 nM | 9 nM | 2600 nM | –
41 | CN1CC(=O)N([C@H]2C[C@H](C(=O)NO)N(S(=O)(=O)c3ccc(Oc4ccncc4)cc3)C2)C1=O | 600 nM | 0.7 nM | 11 nM | 7400 nM | –
42 | COc1ccc(S(=O)(=O)N2C[C@@H](N3C(=O)CN(C)C3=O)C[C@@H]2C(=O)NO)cc1 | 200 nM | 0.5 nM | 8 nM | 1800 nM | –
43 | CS(=O)(=O)N[C@H]1C[C@H](C(=O)NO)N(S(=O)(=O)c2ccc(Oc3ccncc3)cc2)C1 | 450 nM | 0.8 nM | 22 nM | > 10000 nM | –
44 | O=C(NO)[C@H]1C[C@H](N2CCOCC2)CN1S(=O)(=O)c1ccc(Oc2ccccc2)cc1 | 19 nM | < 0.4 nM | 7 nM | 710 nM | –
